In ChEMBL document CHEMBL4689842, “EUbOPEN Chemogenomics Library wave 1” (2021):

Tested on: HEK-293T
Assay: Multiplex assay against HEK293T;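 on Population Tubulin-Different-Phenotype (%): share of the cells with healthy nuclei that show this phenotype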
Assay type: toxicity, cell-based
Details: human
How it was run: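 Imaging took place on a CQ1 microscope at 37°C and 5% CO2 once compound had been added to live cells stained at seeding with Hoechst33342, BioTracker Green Microtubule Cytoskeleton Dye, MitoTracker Red and Annexin V Alexa Fluor 680. CellPathfinder machine-learning gating classed cells as Hoechst high-intensity objects or normal cells, classed normal cells as having healthy, pyknosed or fragmented nuclei, and classed pyknosed cells as mitotic or apoptotic. Tubulin, mitochondrial-mass and membrane-permeability phenotypes are per cents of the healthy-nucleus cells.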

[1] = 12 h, 1 µM, compound concentration 1 uM, replicate 1
[2] = 12 h, 1 µM, compound concentration 1 uM, replicate 2
[3] = 12 h, 10 µM, compound concentration 10 uM, replicate 1
[4] = 12 h, 10 µM, compound concentration 10 uM, replicate 2
[5] = 24 h, 1 µM, compound concentration 1 uM, replicate 1
[6] = 24 h, 1 µM, compound concentration 1 uM, replicate 2
[7] = 24 h, 10 µM, compound concentration 10 uM, replicate 1
[8] = 24 h, 10 µM, compound concentration 10 uM, replicate 2
[9] = 48 h, 1 µM, compound concentration 1 uM, replicate 1
[10] = 48 h, 1 µM, compound concentration 1 uM, replicate 2
[11] = 48 h, 10 µM, compound concentration 10 uM, replicate 1
[12] = 48 h, 10 µM, compound concentration 10 uM, replicate 2

## O=C1N/C(=N/c2ccccc2F)S/C1=C\c1ccc(C(=O)O)cc1
[1]
  Population Apoptotic (%): 31%
  Population Fragmented Nuclei (%): 14%
  Population Healthy Nuclei (%): 38%
  Population Hoechst High Intensity Objects (%): 14%
  Population Membrane Permeable-Phenotype (%): 0%
  Population Mitochondria Different-Phenotype (%): 70%
  Population Mitotic Cells (%): 68%
  Population Normal (%): 85%
  Population Pyknosed Nuclei (%): 46%
  Population Tubulin-Different-Phenotype (%): 21%
  Total Cell Count: 182
[2]
  Population Apoptotic (%): 8%
  Population Fragmented Nuclei (%): 6%
  Population Healthy Nuclei (%): 42%
  Population Hoechst High Intensity Objects (%): 4%
  Population Membrane Permeable-Phenotype (%): 6%
  Population Mitochondria Different-Phenotype (%): 6%
  Population Mitotic Cells (%): 91%
  Population Normal (%): 95%
  Population Pyknosed Nuclei (%): 50%
  Population Tubulin-Different-Phenotype (%): 6%
  Total Cell Count: 145
[3]
  Population Apoptotic (%): 36%
  Population Fragmented Nuclei (%): 10%
  Population Healthy Nuclei (%): 38%
  Population Hoechst High Intensity Objects (%): 14%
  Population Membrane Permeable-Phenotype (%): 4%
  Population Mitochondria Different-Phenotype (%): 63%
  Population Mitotic Cells (%): 63%
  Population Normal (%): 85%
  Population Pyknosed Nuclei (%): 50%
  Population Tubulin-Different-Phenotype (%): 33%
  Total Cell Count: 203
[4]
  Population Apoptotic (%): 10%
  Population Fragmented Nuclei (%): 4%
  Population Healthy Nuclei (%): 51%
  Population Hoechst High Intensity Objects (%): 3%
  Population Membrane Permeable-Phenotype (%): 5%
  Population Mitochondria Different-Phenotype (%): 18%
  Population Mitotic Cells (%): 89%
  Population Normal (%): 96%
  Population Pyknosed Nuclei (%): 43%
  Population Tubulin-Different-Phenotype (%): 16%
  Total Cell Count: 212
[5]
  Population Apoptotic (%): 43%
  Population Fragmented Nuclei (%): 16%
  Population Healthy Nuclei (%): 38%
  Population Hoechst High Intensity Objects (%): 12%
  Population Membrane Permeable-Phenotype (%): 3%
  Population Mitochondria Different-Phenotype (%): 46%
  Population Mitotic Cells (%): 56%
  Population Normal (%): 87%
  Population Pyknosed Nuclei (%): 45%
  Population Tubulin-Different-Phenotype (%): 24%
  Total Cell Count: 185
[6]
  Population Apoptotic (%): 8%
  Population Fragmented Nuclei (%): 6%
  Population Healthy Nuclei (%): 56%
  Population Hoechst High Intensity Objects (%): 5%
  Population Membrane Permeable-Phenotype (%): 12%
  Population Mitochondria Different-Phenotype (%): 13%
  Population Mitotic Cells (%): 91%
  Population Normal (%): 94%
  Population Pyknosed Nuclei (%): 36%
  Population Tubulin-Different-Phenotype (%): 21%
  Total Cell Count: 168
[7]
  Population Apoptotic (%): 51%
  Population Fragmented Nuclei (%): 13%
  Population Healthy Nuclei (%): 46%
  Population Hoechst High Intensity Objects (%): 16%
  Population Membrane Permeable-Phenotype (%): 5%
  Population Mitochondria Different-Phenotype (%): 48%
  Population Mitotic Cells (%): 48%
  Population Normal (%): 83%
  Population Pyknosed Nuclei (%): 39%
  Population Tubulin-Different-Phenotype (%): 26%
  Total Cell Count: 236
[8]
  Population Apoptotic (%): 13%
  Population Fragmented Nuclei (%): 5%
  Population Healthy Nuclei (%): 69%
  Population Hoechst High Intensity Objects (%): 4%
  Population Membrane Permeable-Phenotype (%): 8%
  Population Mitochondria Different-Phenotype (%): 17%
  Population Mitotic Cells (%): 86%
  Population Normal (%): 96%
  Population Pyknosed Nuclei (%): 25%
  Population Tubulin-Different-Phenotype (%): 24%
  Total Cell Count: 275
[9]
  Population Apoptotic (%): 44%
  Population Fragmented Nuclei (%): 20%
  Population Healthy Nuclei (%): 43%
  Population Hoechst High Intensity Objects (%): 16%
  Population Membrane Permeable-Phenotype (%): 2%
  Population Mitochondria Different-Phenotype (%): 27%
  Population Mitotic Cells (%): 55%
  Population Normal (%): 83%
  Population Pyknosed Nuclei (%): 36%
  Population Tubulin-Different-Phenotype (%): 26%
  Total Cell Count: 254
[10]
  Population Apoptotic (%): 14%
  Population Fragmented Nuclei (%): 6%
  Population Healthy Nuclei (%): 80%
  Population Hoechst High Intensity Objects (%): 5%
  Population Membrane Permeable-Phenotype (%): 11%
  Population Mitochondria Different-Phenotype (%): 6%
  Population Mitotic Cells (%): 85%
  Population Normal (%): 94%
  Population Pyknosed Nuclei (%): 12%
  Population Tubulin-Different-Phenotype (%): 24%
  Total Cell Count: 299
[11]
  Population Apoptotic (%): 29%
  Population Fragmented Nuclei (%): 18%
  Population Healthy Nuclei (%): 45%
  Population Hoechst High Intensity Objects (%): 11%
  Population Membrane Permeable-Phenotype (%): 2%
  Population Mitochondria Different-Phenotype (%): 19%
  Population Mitotic Cells (%): 70%
  Population Normal (%): 88%
  Population Pyknosed Nuclei (%): 35%
  Population Tubulin-Different-Phenotype (%): 21%
  Total Cell Count: 279
[12]
  Population Apoptotic (%): 6%
  Population Fragmented Nuclei (%): 6%
  Population Healthy Nuclei (%): 83%
  Population Hoechst High Intensity Objects (%): 2%
  Population Membrane Permeable-Phenotype (%): 3%
  Population Mitochondria Different-Phenotype (%): 5%
  Population Mitotic Cells (%): 94%
  Population Normal (%): 97%
  Population Pyknosed Nuclei (%): 9%
  Population Tubulin-Different-Phenotype (%): 14%
  Total Cell Count: 534

## COc1cc2ncnc(Nc3ccc(F)c(Cl)c3)c2cc1NC(=O)/C=C/CN1CCCCC1 [DACOMITINIB ANHYDROUS]
[1]
  Population Apoptotic (%): 34%
  Population Fragmented Nuclei (%): 28%
  Population Healthy Nuclei (%): 32%
  Population Hoechst High Intensity Objects (%): 24%
  Population Membrane Permeable-Phenotype (%): 18%
  Population Mitochondria Different-Phenotype (%): 41%
  Population Mitotic Cells (%): 65%
  Population Normal (%): 75%
  Population Pyknosed Nuclei (%): 38%
  Population Tubulin-Different-Phenotype (%): 72%
  Total Cell Count: 554
[2]
  Population Apoptotic (%): 13%
  Population Fragmented Nuclei (%): 5%
  Population Healthy Nuclei (%): 83%
  Population Hoechst High Intensity Objects (%): 4%
  Population Membrane Permeable-Phenotype (%): 7%
  Population Mitochondria Different-Phenotype (%): 36%
  Population Mitotic Cells (%): 86%
  Population Normal (%): 95%
  Population Pyknosed Nuclei (%): 10%
  Population Tubulin-Different-Phenotype (%): 66%
  Total Cell Count: 1314
[3]
  Population Apoptotic (%): 14%
  Population Fragmented Nuclei (%): 14%
  Population Healthy Nuclei (%): 69%
  Population Hoechst High Intensity Objects (%): 12%
  Population Membrane Permeable-Phenotype (%): 4%
  Population Mitochondria Different-Phenotype (%): 6%
  Population Mitotic Cells (%): 85%
  Population Normal (%): 87%
  Population Pyknosed Nuclei (%): 15%
  Population Tubulin-Different-Phenotype (%): 5%
  Total Cell Count: 670
[4]
  Population Apoptotic (%): 12%
  Population Fragmented Nuclei (%): 5%
  Population Healthy Nuclei (%): 89%
  Population Hoechst High Intensity Objects (%): 2%
  Population Membrane Permeable-Phenotype (%): 2%
  Population Mitochondria Different-Phenotype (%): 11%
  Population Mitotic Cells (%): 87%
  Population Normal (%): 97%
  Population Pyknosed Nuclei (%): 5%
  Population Tubulin-Different-Phenotype (%): 6%
  Total Cell Count: 1444
[5]
  Population Apoptotic (%): 39%
  Population Fragmented Nuclei (%): 27%
  Population Healthy Nuclei (%): 34%
  Population Hoechst High Intensity Objects (%): 22%
  Population Membrane Permeable-Phenotype (%): 9%
  Population Mitochondria Different-Phenotype (%): 63%
  Population Mitotic Cells (%): 60%
  Population Normal (%): 77%
  Population Pyknosed Nuclei (%): 37%
  Population Tubulin-Different-Phenotype (%): 73%
  Total Cell Count: 532
[6]
  Population Apoptotic (%): 6%
  Population Fragmented Nuclei (%): 16%
  Population Healthy Nuclei (%): 79%
  Population Hoechst High Intensity Objects (%): 3%
  Population Membrane Permeable-Phenotype (%): 6%
  Population Mitochondria Different-Phenotype (%): 13%
  Population Mitotic Cells (%): 93%
  Population Normal (%): 96%
  Population Pyknosed Nuclei (%): 4%
  Population Tubulin-Different-Phenotype (%): 54%
  Total Cell Count: 1906
[7]
  Population Apoptotic (%): 18%
  Population Fragmented Nuclei (%): 11%
  Population Healthy Nuclei (%): 79%
  Population Hoechst High Intensity Objects (%): 6%
  Population Membrane Permeable-Phenotype (%): 10%
  Population Mitochondria Different-Phenotype (%): 3%
  Population Mitotic Cells (%): 81%
  Population Normal (%): 94%
  Population Pyknosed Nuclei (%): 9%
  Population Tubulin-Different-Phenotype (%): 10%
  Total Cell Count: 800
[8]
  Population Apoptotic (%): 4%
  Population Fragmented Nuclei (%): 18%
  Population Healthy Nuclei (%): 78%
  Population Hoechst High Intensity Objects (%): 2%
  Population Membrane Permeable-Phenotype (%): 4%
  Population Mitochondria Different-Phenotype (%): 1%
  Population Mitotic Cells (%): 95%
  Population Normal (%): 97%
  Population Pyknosed Nuclei (%): 2%
  Population Tubulin-Different-Phenotype (%): 5%
  Total Cell Count: 2468
